Published values pooled from the literature.
Compare with care: the assays were run in different laboratories.
Read-out: cell growth or viability

SMILES | cell line | assay | setting | endpoint | result
Nc1ccc(/C=C/C(=O)N2CCc3c(oc4c(-c5ccc(F)cc5)cc(-c5ccc(C(=O)N6CCOCC6)nn5)cc34)C2)cn1 | ASPC1 | CCK-8 | 72 h | IC50 | 870 nM
CCN1[C@@H](C(=O)NC23CCC(C(=O)O)(CC2)CC3)[C@H](c2cccc(Cl)c2F)[C@]2(C(=O)Nc3cc(Cl)ccc32)C12CCCCC2 | SW982 | resazurin | 72 h | GI50 | 157 nM
C=C(F)C(=O)N1CCN(c2nc(OC[C@@H]3CCCN3C)nc3c2CCN(c2cccc4cccc(Cl)c24)C3)C[C@@H]1CC#N | ASPC1 | ATP luminescence |  | IC50 | 2010 nM
Cc1cc(/C=C/C#N)cc(C)c1Nc1ccnc(Nc2ccc(C#N)cc2)n1 | CNE-2 | MTT | 48 h | IC50 | 18700 nM
O=C(NO)c1ccc(CNc2nc3cccc(-c4ccc5c(c4)OCO5)n3n2)cc1 | CAKI-1 | SRB |  | GI50 | 660 nM
Nc1ccc(/C=C/C(=O)NCc2cc3cc(-c4ccc(C(=O)N5CCC(F)(F)CC5)cc4)cc(-c4ccc(F)cc4)c3o2)cn1 | ASPC1 | CCK-8 | 72 h | IC50 | 440 nM
CC1(C)CCC2(CC1)N[C@@H](C(=O)N[C@@H]1CC[C@@H](C(N)=O)OC1)[C@H](c1ccnc(Cl)c1F)[C@]21C(=O)Nc2cc(Cl)ccc21 | SW982 | resazurin | 72 h | GI50 | 21 nM
COc1cc2nc(N3CCN(C(=O)c4ccco4)CC3)nc(N)c2cc1OC | CNE-2 | MTT | 48 h | IC50 | 34800 nM
C=CC(=O)N1CCN(c2nc(=O)n(-c3c(C)ccnc3C(C)C)c3nc(-c4c(O)cccc4F)c(F)cc23)[C@@H](C)C1 | SW756 | ATP luminescence |  | IC50 | 111 nM
C=CC(=O)NC1CCN(c2ncc3ncnc(Nc4ccc(Oc5ccc6c(c5)ncn6C)c(C)c4)c3n2)CC1 | EFM-192A |  |  | EC50 | 28.4 nM
